Assay outcomes (PubChem)
Rows were chosen to be rich in hits. Some 4.5% of all compounds tested hit in one or more screens of this group.
TAAR1 antagonist – antagonists of human TAAR1; Q96RJ0; CHO RD-HGA16 TAAR1, Fluo-8 calcium fluorescence, antagonist; inhibition, % at 3 µM; 360,000 tested, 1.5% active; AID 624466;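 active means inhibition above a per-plate cutoff, the mean inhibition of test compounds on that plate plus 3 SD, cut at about 49% in these data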;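 further: 0% = DMSO plus EC80 beta-PEA response and 100% = DMSO alone without agonist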
Target sequence (Q96RJ0 whole entry, looked up): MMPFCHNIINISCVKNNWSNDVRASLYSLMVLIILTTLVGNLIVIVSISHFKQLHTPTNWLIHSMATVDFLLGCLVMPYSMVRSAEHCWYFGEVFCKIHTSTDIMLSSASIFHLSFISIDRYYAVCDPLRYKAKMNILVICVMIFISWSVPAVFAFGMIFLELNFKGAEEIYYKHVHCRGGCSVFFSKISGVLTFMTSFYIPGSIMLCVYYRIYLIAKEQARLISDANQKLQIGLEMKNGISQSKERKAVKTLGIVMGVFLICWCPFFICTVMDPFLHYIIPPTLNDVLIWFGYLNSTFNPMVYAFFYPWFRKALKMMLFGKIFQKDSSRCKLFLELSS
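Test system – hTAAR1-expressing CHO RD-HGA16 cells, Gα16-coupled · Reagent – β-PEA at EC80 concentration, post-compound challenge · Compound dosing – 3 µM, single point · Timing – 140 s kinetic read after compound, 140 s after agonist · Detection – Fluo-8 intracellular calcium dye fluorescence, real-time kinetic reads · Control set – DMSO and EC80 PEA controls · Repeats – n of 1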
CHO parental Ca – counter-screen for OX1R antagonists: effect in parental CHO cells. parental CHO-K1, ATP-induced calcium, Fluo-8 fluorescence. inhibition, % at 5.6 µM. 330,000 tested, 0.63% active;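 active means inhibition above that plate's mean sample inhibition plus 3 SD, cut at about 26% in these data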;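 further: 0% = ATP-challenged DMSO wells and 100% = DMSO wells without ATP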
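Material: parental CHO cells / Compound: single nominal dose of 5.6 µM per compound / Signal: Fluo-8 fluorescence / Replicates: singlicate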
OX1R antag-1 – antagonists of human orexin 1 receptor (OX1R); inhibition, % at 6.6 µM; OX1R-expressing cells, FRET antagonist read-out; O43613; 330,000 tested, 1.8% active; in the data active means inhibition mostly above about 38%, no sharp cut-off; inactive means mostly below about 40%;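 further: 0% = agonist challenge alone and 100% = reference antagonist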
GPR7 antagonist – human neuropeptides B/W receptor 1 antagonism. P48145. GPR7-expressing cells, fluorescence antagonist assay. inhibition, % at 4.4 µM. 290,000 tested, 1.1% active; in the data active means inhibition above about 16%, passing the limit was not always enough;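 further: cells stimulated with the agonist NPW; 0% = agonist with vehicle and 100% = vehicle without agonist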
OX1R antag-2 – antagonists of human orexin 1 receptor | CHO/OX1R cells, Fluo-8 calcium fluorescence, orexin A | 330,000 tested, 0.43% active | O43613 | inhibition, % at 5 µM;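 active means inhibition above its plate's threshold, mean inhibition of all tested compounds on the plate plus 3 SD, cut at about 37% in these data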;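 further: 0% = orexin A challenge wells and 100% = SB-334867-A antagonist wells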
TAAR1 agonist – agonists of human TAAR1; 360,000 tested, 0.99% active; Q96RJ0; AID 624467; activation, % at 3 µM; CHO RD-HGA16 TAAR1, Fluo-8 calcium fluorescence; vehicle wells 0%, saturating PEA agonist 100%;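 active means activation above the mean activation of all test compounds in the run plus 3 SD, cut at about 38% in these data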
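Assay system: CHO-derived RD-HGA16 cells with stable Gα16 and human TAAR1; timing: 17-24 h seeding, 75 min 37 °C dye, 30 min RT; read-out: % activation from peak over basal fluorescence ratio, DMSO-to-PEA scaled; measured by: kinetic Fluo-8 calcium fluorescence; benchmarks: low control DMSO, high control PEA (EC100); doses: 3 µM single concentration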
nonsel antag count – counter-screen for TAAR1 antagonists: nonselective antagonists. counterscreen cell line, calcium fluorescence, antagonist mode. inhibition, % at 3 µM. AID 651780. 2,400 tested, 77% active. shares compounds with TAAR1 antagonist; in the data active means inhibition above about 22%;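 further: CHO-Ga16 host cells stimulated with ATP at an EC80 level; 0% = agonist EC80 plus vehicle and 100% = vehicle without agonist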
TAAR1 ant conf – confirmation of human TAAR1 antagonists. shares compounds with TAAR1 antagonist. TAAR1-expressing cells, fluorescence antagonist read-out. inhibition, % at 3 µM. 2,400 tested, 40% active. AID 651785; in the data active means inhibition above about 49%;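 further: CHO-Ga16 host cells challenged with agonist PEA near its EC80; 0% = agonist at EC80 plus vehicle and 100% = vehicle with no agonist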
Ga16 ag counter – nonselective Ga16 agonism, counter-screen. activation, % at 3 µM. Ga16-expressing cells, calcium fluorescence, agonist counterscreen. 2,400 tested, 18% active. AID 651953. shares compounds with TAAR1 antagonist; in the data active means activation above about 12%;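 further: 0% = vehicle wells and 100% = saturating stimulus response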
TAAR1 ag count – TAAR1 agonism, antagonist counter-screen | shares compounds with TAAR1 antagonist | hTAAR1 cell line, fluorescence activation, agonist mode | activation, % at 3 µM | 2,400 tested, 2% active | AID 651955; in the data active means activation above about 37%;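 further: CHO cells stably expressing TAAR1 with calcium dye readout; 0% = DMSO vehicle and 100% = full agonist response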
Active calls of the source: *; . = no result given.

SMILES	TAAR1 antagonist	CHO parental Ca	OX1R antag-1	GPR7 antagonist	OX1R antag-2	TAAR1 agonist	nonsel antag count	TAAR1 ant conf	Ga16 ag counter	TAAR1 ag count
O=C(c1oc2ccccc2c1CSCc1ccccc1)N1CCN(c2ncccn2)CC1	65*	-8	13	10	-7	11	30*	41	5	4
Cc1cccc(/C=C/C(=O)c2cc(Br)ccc(=O)c2O)c1	51*	-10	14	-1	-12	35	36*	27	14*	17
CCc1ccccc1S(=O)(=O)Cc1ccc(C(=O)N2CCN(c3ccccc3OC)CC2)o1	72*	-15	13	5	-13	17	29*	50*	18*	38*
Cc1cc(O)c(C(C)C)cc1N=Cc1ccc(N(C)C)cc1	-9	.	.	.	.	0	.	.	.	.
CC(=O)N1CCc2c(sc(NC(=O)C3CCN(S(=O)(=O)c4cccs4)CC3)c2C(N)=O)C1	7	-4	3	.	-14	2	.	.	.	.
O=C(NC12CC3CC(CC(C3)C1)C2)c1ccc(N2CCNCC2)c([N+](=O)[O-])c1	-19	0	6	4	-11	10	.	.	.	.
COc1ccccc1OCC(=O)Nc1cccc(-c2nc3ccccc3o2)c1	66*	-15	31	-16	-29	8	33*	46	4	6
COC(=O)c1cc2c(c3c4cc(F)ccc4n(C(=O)c4ccccc4)c13)C(=O)N(Cc1ccco1)C2	68*	.	.	.	.	15	26*	44	10	8
CCOC(=O)c1c(-c2ccccc2)nnn1-c1nc(OCC)nc(N2CCCCC2)n1	53*	52*	7	-1	-25	13	23*	30	6	6
CCOC(=O)c1ccc([N+](=O)[O-])c(CS(=O)(=O)c2ccc(Cl)cc2)c1	25	-5	16	22	-17	2	.	.	.	.
O=C(NCc1ccccc1)[C@@H]1CCCN1C(=O)[C@H]1CCCN1C(=O)c1cc(F)cc(F)c1	6	.	.	.	.	1	.	.	.	.
O=C(Nc1ccc(N2CCN(C(=O)c3ccc(Cl)cc3)CC2)cc1)c1ccc2c(c1)OCCO2	58*	8	27	-9	18	12	44*	49*	11	5
O=C(Cc1n[nH]c(=O)c2ccccc12)Nc1cc(Cl)ccc1-n1cncn1	11	-5	22	.	-10	1	.	.	.	.
COC(=O)C1=C(C)N(Cc2ccccc2C(F)(F)F)C(=NCc2ccccc2C(F)(F)F)NC1c1ccc(Cl)cc1 (stereo not drawn)	-25	.	.	.	.	1	.	.	.	.
COc1cc(SC)ccc1C(=O)OCc1nc2ccsc2c(=O)[nH]1	19	-21	39	.	-18	5	.	.	.	.
O=C(Nc1ccc(N2CCN(C(=O)c3ccccc3)CC2)cc1)c1cc2ccccc2o1	77*	-2	24	-12	15	15	44*	62*	10	14
Cc1ccccc1OCc1nnc(SCC(=O)O)n1Cc1ccccc1	14	-12	14	1	-3	-1	.	.	.	.
COc1ccccc1N1CCN(C(=O)c2cccc(C(=O)N3CCN(c4ccccc4OC)CC3)c2)CC1	54*	-23	44	-14	-15	17	27*	49*	9	10
CC(C)(C)OC(=O)C[C@@H]1C/C=C\C[C@@H](CC(=O)N[C@H](CO)Cc2ccccc2)C(=O)NC[C@H](c2ccccc2)OC1=O	53*	-7	11	.	4	16	23*	41	6	7
COc1cccc(CNC(=O)[C@H]2CCCN2C(=O)[C@H]2CCCN2C(=O)c2ccccc2C(F)(F)F)c1	-12	.	.	.	.	0	.	.	.	.
